Data reported in ChEMBL document CHEMBL5724801, “EUbOPEN Chemogenomics Library - Multiplex” (2024).
Values joined by “and” are separate entries in the source; they are usually repeats but may differ in a detail not shown here. Identical values can stand only once.

Tests used:
[1] = system: U2OS; assay: Multiplex assay against U2OS; format: toxicity, cell-based; conditions: human
Procedure, shortened: (§1)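 Live cells were stained at seeding with Hoechst33342, BioTracker Green Microtubule Cytoskeleton Dye, MitoTracker Red and Annexin V Alexa Fluor 680, then imaged on a CQ1 microscope at 37°C and 5% CO2 after compound addition. CellPathfinder machine-learning gating split cells into Hoechst high-intensity objects or normal cells. Normal cells were split into healthy, pyknosed or fragmented nuclei, and pyknosed cells into mitotic or apoptotic. Tubulin, mitochondrial-mass and membrane-permeability phenotypes are per cents of healthy-nucleus cells.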

[2] = system: HEK-293T; assay: Multiplex assay against HEK293T; format: toxicity, cell-based; conditions: human; procedure, shortened: as §1
[3] = 24 h, 10 µM, compound concentration 10 uM
[4] = 48 h, 1 µM, compound concentration 1 uM
[5] = 48 h, 10 µM, compound concentration 10 uM
[6] = 12 h, 1 µM, compound concentration 1 uM
[7] = 12 h, 10 µM, compound concentration 10 uM
[8] = 24 h, 1 µM, compound concentration 1 uM

O=C(O)CCC/C=C\CC1C(O)CC(O)C1/C=C/C(O)COc1cccc(Cl)c1 (stereo not drawn) [CLOPROSTENOL]
Population Fragmented Nuclei (%) [1, 3]: 23% and 11% | Population Healthy Nuclei (%) [1, 3]: 66% and 82% | Population Hoechst High Intensity Objects (%) [1, 3]: 2% and 0% | Population Membrane Permeable-Phenotype (%) [1, 3]: 7% and 11% | Population Mitochondria Different-Phenotype (%) [1, 3]: 2% and 4% | Population Mitotic Cells (%) [1, 3]: 10% and 30% | Population Normal (%) [1, 3]: 97% and 100% | Population Pyknosed Nuclei (%) [1, 3]: 10% and 5% | Population Tubulin-Different-Phenotype (%) [1, 3]: 3% and 4% | Total Cell Count [1, 3]: 306 and 177 | Population Apoptotic (%) [1, 4]: 89% and 81% | Population Fragmented Nuclei (%) [1, 4]: 20% and 11% | Population Healthy Nuclei (%) [1, 4]: 70% and 81% | Population Hoechst High Intensity Objects (%) [1, 4]: 1% and 0% | Population Membrane Permeable-Phenotype (%) [1, 4]: 2% and 6% | Population Mitochondria Different-Phenotype (%) [1, 4]: 1% and 3% | Population Mitotic Cells (%) [1, 4]: 10% and 18% | Population Normal (%) [1, 4]: 98% and 99% | Population Pyknosed Nuclei (%) [1, 4]: 8% and 7% | Population Tubulin-Different-Phenotype (%) [1, 4]: 0% and 2% | Total Cell Count [1, 4]: 344 and 229 | Population Apoptotic (%) [1, 5]: 91% and 84% | Population Fragmented Nuclei (%) [1, 5]: 18% and 12% | Population Healthy Nuclei (%) [1, 5]: 67% and 82% | Population Hoechst High Intensity Objects (%) [1, 5]: 3% and 2% | Population Membrane Permeable-Phenotype (%) [1, 5]: 6% and 10% | Population Mitochondria Different-Phenotype (%) [1, 5]: 1% and 2% | Population Mitotic Cells (%) [1, 5]: 8% and 15% | Population Normal (%) [1, 5]: 96% and 97% | Population Pyknosed Nuclei (%) [1, 5]: 14% and 5% | Population Tubulin-Different-Phenotype (%) [1, 5]: 4% | Total Cell Count [1, 5]: 396 and 246 | Population Apoptotic (%) [2, 6]: 31% and 40% | Population Fragmented Nuclei (%) [2, 6]: 7% and 6% | Population Healthy Nuclei (%) [2, 6]: 81% and 80% | Population Hoechst High Intensity Objects (%) [2, 6]: 9% and 7% | Population Membrane Permeable-Phenotype (%) [2, 6]: 0% | Population Mitochondria Different-Phenotype (%) [2, 6]: 44% and 56% | Population Mitotic Cells (%) [2, 6]: 68% and 59% | Population Normal (%) [2, 6]: 90% and 92% | Population Pyknosed Nuclei (%) [2, 6]: 10% and 13% | Population Tubulin-Different-Phenotype (%) [2, 6]: 35% and 23% | Total Cell Count [2, 6]: 458 and 341 | Population Apoptotic (%) [2, 7]: 45% and 51% | Population Fragmented Nuclei (%) [2, 7]: 7% and 8% | Population Healthy Nuclei (%) [2, 7]: 77% | Population Hoechst High Intensity Objects (%) [2, 7]: 6% and 13% | Population Membrane Permeable-Phenotype (%) [2, 7]: 0% | Population Mitochondria Different-Phenotype (%) [2, 7]: 63% and 68% | Population Mitotic Cells (%) [2, 7]: 54% and 48% | Population Normal (%) [2, 7]: 93% and 86% | Population Pyknosed Nuclei (%) [2, 7]: 14% | Population Tubulin-Different-Phenotype (%) [2, 7]: 41% and 37% | Total Cell Count [2, 7]: 395 and 357 | Population Apoptotic (%) [2, 8]: 22% and 34% | Population Fragmented Nuclei (%) [2, 8]: 11% and 7% | Population Healthy Nuclei (%) [2, 8]: 76% and 83% | Population Hoechst High Intensity Objects (%) [2, 8]: 7% and 5% | Population Membrane Permeable-Phenotype (%) [2, 8]: 1% and 0% | Population Mitochondria Different-Phenotype (%) [2, 8]: 25% and 37% | Population Mitotic Cells (%) [2, 8]: 77% and 65% | Population Normal (%) [2, 8]: 92% and 94% | Population Pyknosed Nuclei (%) [2, 8]: 11% and 9% | Population Tubulin-Different-Phenotype (%) [2, 8]: 28% and 16% | Total Cell Count [2, 8]: 612 and 477 | Population Apoptotic (%) [2, 3]: 46% | Population Fragmented Nuclei (%) [2, 3]: 10% and 12% | Population Healthy Nuclei (%) [2, 3]: 78% | Population Hoechst High Intensity Objects (%) [2, 3]: 7% and 11% | Population Membrane Permeable-Phenotype (%) [2, 3]: 0% | Population Mitochondria Different-Phenotype (%) [2, 3]: 46% and 55% | Population Mitotic Cells (%) [2, 3]: 54% and 53% | Population Normal (%) [2, 3]: 92% and 88% | Population Pyknosed Nuclei (%) [2, 3]: 10% and 9% | Population Tubulin-Different-Phenotype (%) [2, 3]: 35% and 31% | Total Cell Count [2, 3]: 490 and 483 | Population Apoptotic (%) [2, 4]: 20% and 28% | Population Fragmented Nuclei (%) [2, 4]: 15% and 13% | Population Healthy Nuclei (%) [2, 4]: 77% and 81% | Population Hoechst High Intensity Objects (%) [2, 4]: 4% and 5% | Population Membrane Permeable-Phenotype (%) [2, 4]: 1% | Population Mitochondria Different-Phenotype (%) [2, 4]: 15% and 20% | Population Mitotic Cells (%) [2, 4]: 79% and 71% | Population Normal (%) [2, 4]: 95% and 94% | Population Pyknosed Nuclei (%) [2, 4]: 6% and 5% | Population Tubulin-Different-Phenotype (%) [2, 4]: 15% and 11% | Total Cell Count [2, 4]: 956 and 703 | Population Apoptotic (%) [2, 5]: 33% and 25% | Population Fragmented Nuclei (%) [2, 5]: 16% and 18% | Population Healthy Nuclei (%) [2, 5]: 76% and 75% | Population Hoechst High Intensity Objects (%) [2, 5]: 7% and 6% | Population Membrane Permeable-Phenotype (%) [2, 5]: 0% and 1% | Population Mitochondria Different-Phenotype (%) [2, 5]: 32% and 25% | Population Mitotic Cells (%) [2, 5]: 66% and 74% | Population Normal (%) [2, 5]: 92% and 93% | Population Pyknosed Nuclei (%) [2, 5]: 6% and 5% | Population Tubulin-Different-Phenotype (%) [2, 5]: 18% | Total Cell Count [2, 5]: 659 and 731
